One data set concerns the target designed protein gp41-5. As to the kind of experiment: competition fluorescence polarization. Details: species or system HIV. The note with it: read-out: Ki for binding to gp41-5; competition FP assay. The procedure, abridged:
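Competition fluorescence polarization binding of test compound to a designed gp41-5 construct made of three NHR segments and two CHR segments joined by flexible loops. Ki reported.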
For orientation: Fluorescence polarisation rises when a labelled molecule tumbles more slowly, as on binding a larger partner.

Data set [1] deals with proteinase K. As to the kind of experiment: in vitro. The note with it: isolated enzyme proteinase k. It counts as in vitro ADME.
For a further data set, the system named is HIV-1 JRFL. It counts as cell-based.
Data set [2] concerns the target proteinase K (Parengyodontium album, UniProt P06873). The note with it: in vitro, ref 3a; cited from earlier work.
The subject of another data set is HIV-1 DJ258. It counts as cell-based.
The next data set relates to HIV-1 UG270. It counts as cell-based.
For another data set, the system named is HIV-1 CC 7/86. It counts as cell-based.
For data set [3], the target named is gp41-derived NHR peptide N36 (Human immunodeficiency virus type 1 group M subtype B, UniProt P04578). It counts as physicochemical, HIV. As to conditions: variable-temperature CD; co-assembly with NHR peptide N36.
gp41-derived NHR peptide N36, sequence (P04578 546-581 limits assumed): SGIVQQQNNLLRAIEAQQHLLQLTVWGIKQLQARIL

*1 amine or outer side, *2 acyl side, *3 side chain or, on linkers, in order; H or OH if unused. Where a SMILES comes first, the peptide text is derived from it. [ ]: non-standard residue; d: D form. X1 = O=C([C@H]1CCC[C@@H]1N[*:1])[*:2]; X2 = O=C([C@H]1CNC[C@@H]1N[*:1])[*:2]; β3hR = N=C(N)NCCC[C@H](N)CC(=O)O; β3hT = C[C@@H](O)[C@H](N)CC(=O)O; β3hE = N[C@@H](CCC(=O)O)CC(=O)O

proteinase K (Parengyodontium album, UniProt P06873), sequence (P06873 106-384): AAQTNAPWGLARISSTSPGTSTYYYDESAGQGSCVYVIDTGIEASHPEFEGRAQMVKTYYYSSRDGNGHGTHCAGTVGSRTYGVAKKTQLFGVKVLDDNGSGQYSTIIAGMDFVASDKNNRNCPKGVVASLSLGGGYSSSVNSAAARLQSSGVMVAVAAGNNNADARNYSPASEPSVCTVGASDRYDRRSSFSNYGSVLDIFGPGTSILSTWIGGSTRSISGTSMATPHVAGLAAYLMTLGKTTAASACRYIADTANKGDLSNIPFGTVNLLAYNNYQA

On to `CC[C@H](C)[C@H](NC(=O)[C@H](C)NC(=O)C[C@H](CCCNC(=N)N)NC(=O)[C@H](CC(=O)O)NC(=O)[C@H](Cc1c[nH]c2ccccc12)NC(=O)C[C@H](C)NC(=O)[C@H](CCC(=O)O)NC(=O)[C@H](Cc1c[nH]c2ccccc12)NC(=O)[C@@H](NC(=O)C[C@@H](NC(C)=O)[C@@H](C)O)[C@@H](C)O)C(=O)N[C@@H](C)C(=O)N[C@@H](CCC(=O)O)CC(=O)N[C@@H](Cc1ccc(O)cc1)C(=O)N[C@@H](C)C(=O)N[C@@H](C)CC(=O)N[C@@H](CCCNC(=N)N)C(=O)N[C@H](C(=O)N[C@@H](CCC(=O)O)C(=O)N[C@@H](C)CC(=O)N[C@@H](CC(C)C)C(=O)N[C@H](C(=O)N[C@@H](CCCNC(=N)N)CC(=O)N[C@@H](C)C(=O)N[C@@H](C)C(=O)N[C@@H](CCC(N)=O)C(=O)N[C@@H](CCC(=O)O)CC(=O)N[C@@H](CCC(N)=O)C(=O)N[C@@H](CCC(N)=O)C(=O)N[C@@H](CCC(=O)O)CC(=O)N[C@@H](CCCCN)C(=O)N[C@@H](CC(N)=O)C(=O)N[C@@H](CCC(=O)O)C(=O)N[C@@H](C)CC(=O)N[C@@H](C)C(=O)N[C@@H](CC(C)C)C(=O)N[C@@H](CCCNC(=N)N)CC(=O)N[C@@H](CCC(=O)O)C(=O)N[C@@H](CC(C)C)C(N)=O)[C@@H](C)CC)[C@@H](C)CC` [1α/β], for which, on designed protein gp41-5, the Ki stood at 3800 nM. For the same molecule, the half-life in the data set with proteinase K [1] turned out to be 4 min.

For the molecule `CC[C@H](C)[C@H](NC(=O)[C@H](C)NC(=O)[C@H]1CNC[C@@H]1NC(=O)[C@H](CC(=O)O)NC(=O)[C@H](Cc1c[nH]c2ccccc12)NC(=O)[C@H]1CCC[C@@H]1NC(=O)[C@H](CCC(=O)O)NC(=O)[C@H](Cc1c[nH]c2ccccc12)NC(=O)[C@@H](NC(=O)C[C@@H](NC(C)=O)[C@@H](C)O)[C@@H](C)O)C(=O)N[C@@H](C)C(=O)N[C@@H](CCC(=O)O)CC(=O)N[C@@H](Cc1ccc(O)cc1)C(=O)N[C@@H](C)C(=O)N[C@H]1CCC[C@@H]1C(=O)N[C@@H](CCCNC(=N)N)C(=O)N[C@H](C(=O)N[C@@H](CCC(=O)O)C(=O)N[C@H]1CCC[C@@H]1C(=O)N[C@@H](CC(C)C)C(=O)N[C@H](C(=O)N[C@H]1CNC[C@@H]1C(=O)N[C@@H](C)C(=O)N[C@@H](C)C(=O)N[C@@H](CCC(N)=O)C(=O)N[C@@H](CCC(=O)O)CC(=O)N[C@@H](CCC(N)=O)C(=O)N[C@@H](CCC(N)=O)C(=O)N[C@@H](CCC(=O)O)CC(=O)N[C@@H](CCCCN)C(=O)N[C@@H](CC(N)=O)C(=O)N[C@@H](CCC(=O)O)C(=O)N[C@H]1CCC[C@@H]1C(=O)N[C@@H](C)C(=O)N[C@@H](CC(C)C)C(=O)N[C@H]1CNC[C@@H]1C(=O)N[C@@H](CCC(=O)O)C(=O)N[C@@H](CC(C)C)C(N)=O)[C@@H](C)CC)[C@@H](C)CC` [2α/β] (Ac-[β3hT]TWE[X1]WD[X2]AIA[β3hE]YA[X1]RIE[X1]LI[X2]AAQ[β3hE]QQ[β3hE]KNE[X1]AL[X2]EL-NH2; N-terminus and C-terminus assumed), the IC50 in the data set on HIV-1 JRFL was found to be 131 nM; in the data set with HIV-1 DJ258 it was 42 nM; in the data set with HIV-1 UG270, 39 nM; in the data set with HIV-1 CC 7/86 it was 47 nM. For the same molecule, the “resistance to degradation by proteinase K relative to α-peptide T-2635” value at proteinase K [2] is on record as ~ 300 fold.

For the molecule `CC[C@H](C)[C@H](NC(=O)[C@H](C)NC(=O)C[C@H](CCCNC(=N)N)NC(=O)[C@H](CC(=O)O)NC(=O)[C@H](Cc1c[nH]c2ccccc12)NC(=O)C[C@H](CCC(=O)O)NC(=O)[C@H](CCC(=O)O)NC(=O)[C@H](Cc1c[nH]c2ccccc12)NC(=O)[C@@H](NC(=O)C[C@H](CCCNC(=N)N)NC(C)=O)[C@@H](C)O)C(=O)N[C@@H](C)C(=O)N[C@@H](CCC(=O)O)CC(=O)N[C@@H](Cc1ccc(O)cc1)C(=O)N[C@@H](C)C(=O)N[C@@H](CCCNC(=N)N)CC(=O)N[C@@H](CCCNC(=N)N)C(=O)N[C@H](C(=O)N[C@@H](CCC(=O)O)C(=O)N[C@@H](CCC(=O)O)CC(=O)N[C@@H](CC(C)C)C(=O)N[C@H](C(=O)N[C@@H](CCCNC(=N)N)CC(=O)N[C@@H](C)C(=O)N[C@@H](C)C(=O)N[C@@H](CCC(N)=O)C(=O)N[C@@H](CCC(=O)O)CC(=O)N[C@@H](CCC(N)=O)C(=O)N[C@@H](CCC(N)=O)C(=O)N[C@@H](CCCNC(=N)N)CC(=O)N[C@@H](CCCCN)C(=O)N[C@@H](CC(N)=O)C(=O)N[C@@H](CCC(=O)O)C(=O)N[C@@H](CCC(=O)O)CC(=O)N[C@@H](C)C(=O)N[C@@H](CC(C)C)C(=O)N[C@@H](CCCNC(=N)N)CC(=O)N[C@@H](CCC(=O)O)C(=O)N[C@@H](CC(C)C)C(N)=O)[C@@H](C)CC)[C@@H](C)CC` [4α/β] (Ac-[β3hR]TWE[β3hE]WD[β3hR]AIA[β3hE]YA[β3hR]RIE[β3hE]LI[β3hR]AAQ[β3hE]QQ[β3hR]KNE[β3hE]AL[β3hR]EL-NH2; N-terminus and C-terminus assumed), the IC50 with HIV-1 JRFL amounted to 153 nM; in the data set with HIV-1 DJ258, 78 nM; in the data set with HIV-1 UG270, 56 nM; in the data set on HIV-1 CC 7/86 it was 49 nM. In addition, on designed protein gp41-5, the Ki was 11 nM. Moreover, the half-life in the data set on proteinase K [1] came out at 3.5 min.

Take “Ac-RTWEEWDRAIAEYARRIEELIRAAQEQQRKNEEALREL-NH2 (N-terminus and C-terminus assumed) [3α]”: the “apparent Tm of helix-bundle with N36” value in data set [3] amounted to 91 °C. In addition, at designed protein gp41-5, the Ki is < 0.2 nM.

On to Enfuvirtide, for which the IC50 in the data set on HIV-1 JRFL was 180 nM; with HIV-1 DJ258, 200 nM; in the data set on HIV-1 UG270 it was 110 nM; in the data set with HIV-1 CC 7/86 it was 140 nM.

Usually Ki stands for a measure of affinity in units of concentration, obtained from inhibition or displacement. A word on the half-life: it is the time in which the quantity being followed falls by half. Low readings indicate fast loss, high ones slow loss. Usually IC50 stands for the concentration needed to halve the response being measured. Read a low IC50 as higher potency.
